The list is not random: actives were taken first. Their share in the collection is about 2.5%.
TRPC4 block – inhibitors of mouse TRPC4 channel; B-score at 10 µM; 0.39% of 300,000 active; HEK293 TRPC4beta/mu-opioid, DAMGO-evoked Fluo4 calcium flux; stronger effect = lower value; AID 2247; Q9QUQ5;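 active = B-score over 3 SD under the library average, no early fluorescence shift, positive overall ratio signal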
Target sequence (Q9QUQ5 whole entry, looked up): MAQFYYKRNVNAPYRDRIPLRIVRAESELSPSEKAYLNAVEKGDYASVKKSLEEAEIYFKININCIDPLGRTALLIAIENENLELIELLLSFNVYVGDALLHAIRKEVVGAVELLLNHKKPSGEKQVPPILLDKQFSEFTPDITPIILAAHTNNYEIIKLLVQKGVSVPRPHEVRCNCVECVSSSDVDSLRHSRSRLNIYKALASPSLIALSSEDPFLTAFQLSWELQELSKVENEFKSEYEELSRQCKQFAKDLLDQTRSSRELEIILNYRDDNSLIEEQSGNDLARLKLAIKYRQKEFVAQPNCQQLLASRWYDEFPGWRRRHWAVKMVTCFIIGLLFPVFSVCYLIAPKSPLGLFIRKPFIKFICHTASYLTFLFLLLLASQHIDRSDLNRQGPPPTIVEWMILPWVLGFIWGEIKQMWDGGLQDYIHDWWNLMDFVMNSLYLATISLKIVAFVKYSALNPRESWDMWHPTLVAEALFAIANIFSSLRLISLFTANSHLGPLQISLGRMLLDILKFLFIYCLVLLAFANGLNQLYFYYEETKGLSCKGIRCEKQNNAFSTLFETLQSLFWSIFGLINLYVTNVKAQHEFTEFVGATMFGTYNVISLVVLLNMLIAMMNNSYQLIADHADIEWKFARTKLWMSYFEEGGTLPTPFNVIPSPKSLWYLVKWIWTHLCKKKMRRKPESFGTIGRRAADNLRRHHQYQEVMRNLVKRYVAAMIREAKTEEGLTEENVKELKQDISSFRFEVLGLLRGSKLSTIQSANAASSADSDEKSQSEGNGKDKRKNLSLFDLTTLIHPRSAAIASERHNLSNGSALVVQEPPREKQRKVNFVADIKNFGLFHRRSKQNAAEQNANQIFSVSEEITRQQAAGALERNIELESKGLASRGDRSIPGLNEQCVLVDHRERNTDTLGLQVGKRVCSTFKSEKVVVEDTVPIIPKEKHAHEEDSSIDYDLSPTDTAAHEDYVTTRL
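test system = HEK293 cells with stable TRPC4beta plus mu-opioid receptor expression | detection = Fluo4 Ca2+ flux fluorescence | read-out = integrated fluorescence ratio relative to baseline, converted to per-well B score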
TRPC6 inh – blocks the mouse TRPC6 cation channel; 1.1% of 310,000 active; B-score at 10 µM; AID 2553; Q61143; HEK293-TRPC6, membrane potential dye, ACh-evoked depolarization; stronger effect = lower value;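 active = B-score under library mean minus 3 SD, initial fluorescence not abnormally high, positive integrated signal ratio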;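 note: B-score derived from integrated fluorescence ratio over the kinetic read; more negative B-score means stronger inhibition of depolarization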
TRPC4 PAM – allosteric potentiators of mouse TRPC4 channel. 0.42% of 310,000 active. Q9QUQ5. B-score at 10 µM. HEK293 TRPC4beta/mu-opioid, DAMGO EC20, Fluo-4 Ca2+ flux; stronger effect = higher value;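 active = B-score of calcium response area above 5 SD of library B-scores, with initial fluorescence ratio within 5 SD of library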;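 note: B-score of integrated fluorescence ratio over time as area under calcium response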
TRPC6 activator – activates the mouse TRPC6 cation channel. Q61143. HEK293-TRPC6 membrane potential dye fluorescence; stronger effect = higher value. B-score at 10 µM. 0.13% of 310,000 active;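 active = B-score of the integrated fluorescence ratio above library mean plus 3 SD, and starting fluorescence ratio within library mean plus 5 SD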;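 note: higher score means more depolarization so channel activation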
Pemphigus Ab inh – inhibitors of pemphigus antibody binding to human desmoglein-3. DSG3-coupled beads, scFv-anti-DSG3-GFP binding, flow cytometry; stronger effect = lower value. P32926. binding (percent of control), % at 10 µM. 0.48% of 310,000 active. AID 588358;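 active = binding more than 3 SD below its plate's average and above zero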;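 note: hits lower antibody fragment binding to DSG3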
TRPC4 agonist – activators of mouse TRPC4 channel. Q9QUQ5. HEK293 TRPC4beta/mu-opioid, Fluo4 calcium fluorescence; stronger effect = higher value. B-score at 10 µM. 0.49% of 310,000 active;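 active = B-score above 5 SD of library B-scores, and initial fluorescence ratio not above library mean plus 5 SD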;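 note: positive B-score marks a calcium rise read as TRPC4 activation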
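system = HEK293 cells stably co-expressing mouse TRPC4beta and mu-opioid receptor | schedule = Fluo4 dye loading 45 min at room temperature, 110 s recording | measure = B-scored integrated calcium fluorescence ratio | signal = Fluo4 calcium-sensitive dye fluorescence, kinetic, 1 Hz baseline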
TRPC4 spec 2 – second selectivity test of TRPC6 inhibitors: effect on mouse TRPC4 | shares compounds with TRPC6 inh | HEK293 TRPC4/MOR, membrane potential dye fluorescence; channel activated by saturating DAMGO dose | inhibition, % at 10 µM | 42% of 920 active;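 active = compounds whose fluorescence signal differed from control wells by over 3 SD, either direction, in both duplicate plates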
TRPC4 spec – selectivity of TRPC6 inhibitors: effect on mouse TRPC4. AID 2777. 61% of 920 active. HEK293 TRPC4/mu-opioid, membrane potential fluorescence. activity change, negative = inhibition, % at 10 µM. shares compounds with TRPC6 inh;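 active = rise or fall in signal beyond 3 SD of buffer-only wells in both replicate plates, either sign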;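 note: integrated kinetic ratio of fluorescence range over baseline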
HEK293 MPD ctr 2-1 – second check of TRPC6 inhibitor effects in parental HEK293 cells; shares compounds with TRPC6 inh; parental HEK293 membrane potential dye fluorescence; maximal acetylcholine challenge after compound addition; signal change vs control, % at 10 µM; 31% of 920 active;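 active = membrane potential signal moving either way by over 3 SD of the maximum-effect control, in both duplicate plates, meaning non-specific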
HEK293 MPD ctr-1 – counter-screen for TRPC6 inhibitors: effect in parental HEK293 cells; shares compounds with TRPC6 inh; parental HEK293 membrane potential dye fluorescence; membrane potential signal change, % at 10 µM; 60% of 920 active; AID 2780;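 active = membrane potential signal shifting up or down by more than 3 SD of buffer-only wells, on both duplicate plates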
HEK293 MPD ctr-2 – checks TRPC6 modulator effects in parental HEK293 cells; shares compounds with TRPC6 inh; membrane potential dye fluorescence; membrane potential signal change, % at 10 µM; 51% of 2,400 active;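 active = membrane potential signal moves up or down beyond 5 SD from buffer-only wells, on both duplicate plates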
HEK293 MPD ctr 2-2 – parental HEK293 nonspecific activity of TRPC6 modulators, second screen | 14% of 2,400 active | shares compounds with TRPC6 inh | inhibition, % at 10 µM | membrane potential dye fluorescence; after compound, maximal acetylcholine stimulation;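 active = membrane potential signal drops by more than 5 SD from the mean control signal, in both duplicate plates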;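 note: plate controls were acetylcholine ECmax control wells for no effect and buffer only wells for full effect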
TRPC4 ctr mod – selectivity of TRPC6 modulators against mouse TRPC4; shares compounds with TRPC6 inh; HEK293 TRPC4/mu-opioid, membrane potential fluorescence; percent change from control (negative = decrease, positive = increase), % at 10 µM; 69% of 2,400 active; AID 488927;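 active = membrane potential signal moved up or down beyond 5 SD of buffer control wells, in both duplicate plates, actives on both sides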;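 note: plate controls were assay buffer wells for no effect and DAMGO maximal-effect wells for full effect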
TRPC4/MOR inh 2 – second check of whether TRPC6 modulators also affect mouse TRPC4; shares compounds with TRPC6 inh; HEK293 TRPC4/mu-opioid, membrane potential dye fluorescence; stimulated with maximal-effect DAMGO; inhibition, % at 10 µM; 55% of 2,400 active; AID 488928;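 active = drop in membrane potential signal beyond 5 SD of the control wells in both duplicate plates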;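 note: TRPC4 counter screen for TRPC6 hits run under conditions tuned for TRPC6 not TRPC4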
TRPC6 inh conf – mouse TRPC6 inhibitor confirmation; shares compounds with TRPC6 inh; HEK293-TRPC6, membrane potential dye, ACh-evoked depolarization; inhibition, % at 10 µM; 43% of 3,300 active;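 active = fluorescence ratio falls more than 5 SD below the full-stimulation control mean, in both duplicate runs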;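 note: integrated fluorescence ratio of peak minus minimum over baseline after agonist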
TRPC6 act conf – confirmation of mouse TRPC6 activators | HEK293-TRPC6 membrane potential dye fluorescence, FDSS | 11% of 2,800 active | activation, % at 10 µM | shares compounds with TRPC6 inh;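 active = ratio signal rise beyond 5 SD above unstimulated control wells' mean, seen in both duplicate runs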;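 note: plate controls were buffer EC0 wells for no effect and acetylcholine ECmax response for full effect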
Active calls of the source: *; i = inactive; x = no result given.

SMILES	TRPC4 block	TRPC6 inh	TRPC4 PAM	TRPC6 activator	Pemphigus Ab inh	TRPC4 agonist	HEK293 MPD ctr-2	HEK293 MPD ctr 2-2	TRPC4 ctr mod	TRPC4/MOR inh 2	TRPC6 inh conf	TRPC6 act conf	others
CCOC(=O)c1ncccc1NC(=O)CC(=O)Nc1cccnc1C(=O)OCC	i	i	i	i	102	i	x	x	x	x	x	x
Cc1ccc(CN2CCNC(=O)C2CC(=O)N(C)CCc2ccccc2)cc1 (configuration not stated)	i	i	i	i	121	i	x	x	x	x	x	x
COc1cnc(-c2ccccn2)nc1N(C)C	i	-5.2*	i	i	97	i	-76%*	i	-16%*	i	i	i
CN(C)CCCN(C(=O)c1ccco1)c1nc2ccc(Br)cc2s1	i	-8.1*	i	i	107	i	-120%*	i	-34%*	71%*	i	i
COC(=O)C(NC(=O)c1ccc(C)cc1)(Nc1cccc(C)n1)C(F)(F)F (configuration not stated)	i	-7.2*	i	i	x	i	x	x	x	x	63%*	x	TRPC4 spec 2=i;TRPC4 spec=i;HEK293 MPD ctr 2-1=i;HEK293 MPD ctr-1=i
CN(C(=O)c1nn(C)c2c1CS(=O)(=O)c1ccccc1-2)c1cccc(Cl)c1	i	-5.6*	i	i	99	i	98%*	i	21%*	i	50%*	x
CN(C)c1ccc(N=C/C=C2\N(C)c3ccccc3C2(C)C)cc1	i	-6.6*	i	i	169	i	i	i	-16%*	53%*	58%*	i
COc1cccc(-c2nc(N3CCN(C)CC3)c3ccccc3n2)c1O	i	-9.9*	i	i	98	i	-218%*	i	-44%*	72%*	52%*	i
CC12CCC(C(=O)Nc3c(Cl)cccc3Cl)(C(Br)C1=O)C2(C)C (configuration not stated)	i	-6.2*	i	i	74	i	i	i	i	i	i	i
CC(C)C(=O)Nc1ccc2c(c1)Cc1cc(NC(=O)C(C)C)ccc1-2	i	i	i	i	106	i	x	x	x	x	x	x
CCCCC1CCC(C(=O)N(CCCC)c2c(N)n(CCCC)c(=O)[nH]c2=O)CC1 (configuration not stated)	i	i	i	i	103	i	x	x	x	x	x	x
Oc1ccc(CN2CCc3ccccc3C2)c2cccnc12	-5*	-7.3*	i	i	96	i	x	x	x	x	i	i	TRPC4 spec 2=49%*;TRPC4 spec=2.4%*;HEK293 MPD ctr 2-1=i;HEK293 MPD ctr-1=5.0%*
Cc1ccc(OCC(=O)NNC(=O)c2cccnc2)cc1C	i	-5.7*	i	i	102	i	i	i	i	i	i	i
Cc1ccn2c(Nc3ccc4c(c3)OCO4)c(-c3ccc(O)cc3)nc2c1	i	-7.1*	i	i	100	i	x	x	x	x	i	i	TRPC4 spec 2=i;TRPC4 spec=-14%*;HEK293 MPD ctr 2-1=i;HEK293 MPD ctr-1=-154%*
CCN(CC)S(=O)(=O)c1ccc(N2CCCCC2)c(NC(=O)C2=COCCO2)c1	i	-6*	i	14*	89	i	178%*	i	33%*	i	88%*	154%*
CN(CC(=O)Nc1ccc(F)cc1)C(=O)COC(=O)c1cc(Br)c(Br)s1	x	x	x	x	109	x	x	x	x	x	x	x
O=C(NC1CCOCC1)C1CCC(=O)N(CCc2cccc(F)c2)C1 (configuration not stated)	i	i	i	i	101	i	x	x	x	x	x	x
O=C(C[n+]1cc(-c2ccc(F)cc2)n2c1CCC2)Nc1nc(-c2ccccc2)cs1	i	i	i	i	101	i	x	x	x	x	x	x
C#CCOCCOCCOCCNc1nc(N2CCN(C(=O)[C@H]([C@@H](C)CC)n3cc([C@@H](N)CO)nn3)CC2)nc(N2CCN(C(=O)[C@H]([C@@H](C)CC)n3cc([C@@H](N)Cc4ccc(O)cc4)nn3)CC2)n1	i	i	i	i	105	i	x	x	x	x	x	x
Cc1ccc(O)c(C(=O)c2cc(C#N)c(=O)n(-c3nccs3)c2)c1	i	i	i	31*	101	i	435%*	i	164%*	58%*	i	86%*
CN1CCN(CC#CCC(O)(c2ccccc2)C2CCCC2)CC1 (configuration not stated)	i	i	i	i	105	i	x	x	x	x	x	x
C[C@@H]1CN([C@H](C)CO)C(=O)Cc2cc(NC(=O)Cn3cnnn3)ccc2O[C@@H]1CN(C)Cc1ccc(Cl)c(Cl)c1	x	x	x	x	105	x	x	x	x	x	x	x
O=C1c2ccccc2C(=O)c2c1cccc2N1CCOCC1	i	i	i	i	105	i	x	x	x	x	x	x
Oc1[nH]c2ccccc2c1N=NC(=S)NCC1CCCO1 (configuration not stated)	i	i	i	i	102	i	x	x	x	x	x	x
O=C1c2ccccc2C(=O)c2c(NCCCN(CCO)CCO)cccc21	i	-13*	i	i	107	i	-304%*	90%*	-49%*	80%*	76%*	i
COc1cc(OC)cc(C(=O)Nc2ccc(C(=O)Nc3ccccc3OC)cc2)c1	x	x	x	x	134	x	x	x	x	x	x	x
